This passage reports Diuretic activity results from ChEMBL document CHEMBL1121573, “2-(Aminomethyl)phenols, a new class of saluretic agents. 1. Effects of nuclear substitution” (J Med Chem, 1980).

Series [1] deals with Canis familiaris. The experiment in a line: Compound administered intravenously at a dose of 5 mg/kg was evaluated for salidiuretic activity measured as sodium ion excretion in Dog; Value ranges from 100-249. On the set-up: dose 5 mg/kg, route intravenous. Conditions: in vivo, iv. It is filed as ADME, organism-based, Canis lupus familiaris, Urine. In outline:
(§1)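 Conditioned female mongrel dogs, postabsorptive, water-loaded (500 mL po) 1 h before sodium pentobarbital anesthesia (30 mg/kg iv). Bladder catheter; creatinine 4 g sc; phosphate–mannitol buffer pH 7.4 infused (3.0 mL/min) throughout. […] Urine Na+ measured; response scored 0–6.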

Series [2] deals with Rattus norvegicus. The experiment in a line: Evaluated for salidiuretic activity measured as sodium ion excretion in Rat, administered orally at a dose of 50 mg/kg. Also noted: unit not given beside the values. It is filed as functional, Urine. Conditions: route oral. In outline:
(§2)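 Female Charles-River rats (150–170 g), overnight on sugar diet with water ad libitum. Compound dissolved in DMF, diluted with water containing Tween 80 (final 4% DMF), given po in 5.0 mL; concurrent vehicle placebo. Three rats per metabolism cage; 0–5 h urine analysed for Na+, K+, Cl-. Values: mequiv × 100 per cage, geometric means of three cages per dose; scored 0–6 by Na+.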

Series [3] in a line: Compound administered orally at a dose of 5 mg/kg was evaluated for salidiuretic activity measured as sodium ion excretion in Rat. Conditions: Urine. Also noted: dose 5 mg/kg. It is filed as organism-based. In outline:
as §2

Series [4] can be described thus: Evaluated for salidiuretic activity measured as sodium ion excretion in Rat, administered orally at a dose of 16.5 mg/kg. In kind it is organism-based. Also noted: dose 16.5 mg/kg. Conditions: Urine. The essentials: as §2
Series [5] has as its system Canis familiaris. The experiment in a line: Salidiuretic activity in dog following i.v. dosing at 5 mg/kg. In kind it is functional, Canis lupus familiaris, Urine. On the set-up: unit not given beside the values. Conditions: route intravenous. In outline: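 Conditioned female mongrel dogs, postabsorptive, got a 500 mL oral water load 1 h before pentobarbital anesthesia (30 mg/kg iv). After replicate 15-min control collections, compound was given as an iv stat injection.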

Series [6] has as its system Rattus norvegicus. The experiment in a line: Compound administered orally at a dose of 81 mg/kg was evaluated for salidiuretic activity measured as sodium ion excretion in Rat. In kind it is ADME, organism-based, Urine. Also noted: dose 81 mg/kg, route oral; unit not given beside the values. Conditions: in vivo, po. In outline:
as §2

Series [7] has as its system Canis familiaris. The series can be described thus: Compound administered intravenously at a dose of 5 mg/kg was evaluated for salidiuretic activity measured as sodium ion excretion in Dog; Value ranges from 800-899. It is filed as ADME, organism-based, Canis lupus familiaris, Urine. On the set-up: dose 5 mg/kg, route intravenous; unit not given beside the values. Conditions: in vivo, iv. In outline: as §1

Series [8] concerns Canis familiaris. The series can be described thus: Compound administered intravenously at a dose of 5 mg/kg was evaluated for salidiuretic activity measured as sodium ion excretion in Dog. It is filed as ADME, organism-based, Canis lupus familiaris, Urine. Also noted: dose 5 mg/kg, route intravenous. Conditions: in vivo, iv. The essentials: as §1
In series [9] the test system is Canis familiaris. The series can be described thus: Compound administered intravenously was evaluated for salidiuretic activity measured as sodium ion excretion in Dog; Value ranges from 0-99. In kind it is ADME, organism-based, Canis lupus familiaris, Urine. Conditions: in vivo, iv. In outline:
as §1

Series [10] concerns Rattus norvegicus. The series can be described thus: Compound administered orally at a dose of 1 mg/kg was evaluated for salidiuretic activity measured as sodium ion excretion in Rat. Conditions: in vivo, po.

In the series on Canis familiaris [1], `CCCCc1cc(C)c(O)c(CN)c1.Cl` returned a Diuretic activity of 100.
Turning to `CC(C)(C)c1c(Cl)cc(CN)c(O)c1Cl.Cl`, the Diuretic activity in the series on Rattus norvegicus [2] stood at 2.4; in [3], 0.5; in series [4], 1.4; in the series on Canis familiaris [5], 250; with Rattus norvegicus [6], 2.9.
Regarding `CC(C)(C)c1cc(CN)c(O)c(C(F)(F)F)c1.Cl`, the Diuretic activity in the series with Rattus norvegicus [2] came out at 3.3; in series [3], 1.4; in [4], 2.7; with Canis familiaris [7], 800.
For `Cc1cc(CN)c(O)c(C(C)(C)C)c1.Cl`, the Diuretic activity in the series on Canis familiaris [1] was found to be 100.
`Cl.NCc1cc(Cl)c(Cl)c(Cl)c1O`: the Diuretic activity in the series with Rattus norvegicus [2] worked out at 3.3; in series [3], 1.4; in series [4], 2.7; in the series with Canis familiaris [5], 250.
`Cc1c(Br)c(C)c(CN)c(O)c1Br.Cl`: the Diuretic activity in the series on Rattus norvegicus [2] came to 3.3; in series [3], 1.4; in [4], 2.7; with Canis familiaris [7], 800.
Take `COc1cc(Cl)c(Cl)c(CN)c1O.Cl`: the Diuretic activity with Rattus norvegicus [2] came out at 1.2; in [3], 0.3; in the series on Canis familiaris [1], 100; in [4], 0.5; in the series on Rattus norvegicus [6], 1.5.
In the case of `Cl.NCc1cc(Cl)cc(-c2ccccc2)c1O`, the Diuretic activity with Canis familiaris [5] was determined as 250.
Take `CCC(C)(C)c1cc(I)c(O)c(CN)c1.Cl`: the Diuretic activity is 2.4 with Rattus norvegicus [2]; 0.5 in series [3]; 1.4 in series [4]; 800 in the series with Canis familiaris [7]; 2.9 in the series on Rattus norvegicus [6].
Regarding `CCc1cc(Cl)c(O)c(CN)c1.Cl`, the Diuretic activity in the series on Rattus norvegicus [2] was 3.3; in series [3], 1.4; in [4] it was 2.7; with Canis familiaris [8], more than 900.
`COc1cc(C)cc(CN)c1O.Cl` displayed a Diuretic activity in the series on Canis familiaris [1] of 100.
Turning to `Cc1c(Cl)c(C)c(CN)c(O)c1Cl.Cl`, the Diuretic activity in the series on Rattus norvegicus [2] was 3.3; in series [3], 1.4; in series [4], 2.7.
Consider `Cl.NCc1cc(Cl)cc(F)c1O`, for which the Diuretic activity with Canis familiaris [5] is recorded as 250.
For `Cc1cc(O)c(CN)c(C)c1C.Cl`, in the series with Canis familiaris [9], the Diuretic activity was found to be 0.
Take `Cl.NCc1cc(Cl)cc(I)c1O`: the Diuretic activity in the series on Rattus norvegicus [2] worked out at 1.8; in [3] it was 0.4; in series [4], 0.6; with Canis familiaris [7] it was 800; with Rattus norvegicus [6], 2.4.
With `NCc1cc(Cl)ccc1O`, the Diuretic activity in the series with Rattus norvegicus [2] amounted to 1.2; in series [3], 0.3; in series [4], 0.5; in the series on Canis familiaris [5] it was 250; with Rattus norvegicus [6], 1.5.
Take `Cc1c(Cl)c(C)c(CN)c(O)c1CN.Cl.Cl`: the figures for the Diuretic activity in the series on Rattus norvegicus [2] and with Rattus norvegicus [6] were less than 0.2 and less than 0.3, respectively.
Take `Cl.NCc1c(O)c(Cl)cc(Cl)c1O`: the Diuretic activity with Rattus norvegicus [2] was 1.2; in [3], 0.3; with Canis familiaris [9] it was 0; in series [4], 0.5; in the series with Rattus norvegicus [6] it was 1.5.
Regarding `CC(C)(C)c1cc(CN)c(O)c(Oc2ccc(Cl)cc2)c1.Cl`, the Diuretic activity in the series with Rattus norvegicus [2] was determined as 1.8; in series [3], 0.4; with Canis familiaris [1], 100; in [4], 0.6; in the series with Rattus norvegicus [6], 2.4.
Compound `CCCc1ccc(O)c(CN)c1.Cl` came in with a Diuretic activity with Canis familiaris [5] of 250.
For the compound `CC(C)(C)c1cc(F)c(O)c(CN)c1.Cl`, the Diuretic activity is 3.3 in the series on Rattus norvegicus [2], 1.4 in series [3], 2.7 in series [4] and more than 900 in the series with Canis familiaris [8].
The compound `CCCc1cc(CN)c(O)c(OC)c1.Cl` registered a Diuretic activity in the series with Canis familiaris [5] of 250.
In the case of `Cl.NCc1c(O)c(Cl)c(Cl)c(Cl)c1Cl`, the Diuretic activity in the series with Rattus norvegicus [2] was determined as 3.3; in series [3], 1.4; in series [4], 2.7; in the series with Canis familiaris [5], 250.
In the series on Canis familiaris [5], `CCCc1cc(CN)c(O)c(CCC)c1.Cl` displayed a Diuretic activity of 250.
Regarding `Cc1cc(Cl)c(C)c(CN)c1O.Cl`, the Diuretic activity in the series on Canis familiaris [9] was determined as 0.
Consider `Cc1cc(C)c(O)c(CN)c1C.Cl`, for which the Diuretic activity with Rattus norvegicus [2] was determined as 1.8; in [3] it was 0.4; in [4] it was 0.6; in the series on Canis familiaris [5] it was 250; with Rattus norvegicus [6] it was 2.4.
In the case of `Cc1c(C)c(C)c(CN)c(O)c1C.Cl`, the Diuretic activity in the series with Rattus norvegicus [2] was 2.4; in series [3], 0.5; in series [4], 1.4; with Canis familiaris [5], 250; in the series with Rattus norvegicus [6] it was 2.9.
Consider `CCc1c(Cl)c(C)c(Cl)c(O)c1CN.Cl`, for which the Diuretic activity in the series with Rattus norvegicus [2] was determined as 1.2; in series [3], 0.3; in the series with Canis familiaris [1], 100; in series [4] it was 0.5; in the series on Rattus norvegicus [6], 1.5.
`CCCCc1cc(I)c(O)c(CN)c1.Cl`: the Diuretic activity is on record as less than 0.2 with Rattus norvegicus [2], 100 in the series with Canis familiaris [1] and less than 0.3 in the series on Rattus norvegicus [6].
Compound `Cc1c(Cl)cc(CN)c(O)c1C.Cl` showed a Diuretic activity in the series on Canis familiaris [9] of 0.
`Cl.NCc1cc(Cl)cc(C(=O)O)c1O`: in the series on Canis familiaris [5], the Diuretic activity was 250.
Regarding `Cc1c(Cl)c(C(C)(C)C)c(Cl)c(O)c1CN.Cl`, the Diuretic activity with Rattus norvegicus [2] amounted to 2.4; in series [3], 0.5; in series [4], 1.4; with Rattus norvegicus [6], 2.9.
In the case of `CC(C)(C)c1cc(CN)c(O)c(C(C)(C)C)c1`, in the series with Canis familiaris [9], the Diuretic activity is 0.
Regarding `Br.Cc1c(O)c(CN)c(Cl)c(C)c1Cl`, the figures for the Diuretic activity in the series on Rattus norvegicus [2], in the series with Canis familiaris [1] and in the series with Rattus norvegicus [6] were less than 0.2, 100 and less than 0.3, respectively.
Turning to `Cc1cc(Cl)cc(CN)c1O.Cl`, in the series on Canis familiaris [1], the Diuretic activity is recorded as 100.
On to `CCCc1cc(C(C)(C)C)cc(CN)c1O.Cl`, for which the Diuretic activity in the series on Canis familiaris [9] came to 0.
Compound `CC(C)(c1ccccc1)c1ccc(O)c(CN)c1.Cl` returned a Diuretic activity in the series with Canis familiaris [5] of 250.
As for `Cl.NCc1cc(I)cc(I)c1O`, the Diuretic activity in the series with Rattus norvegicus [2] came out at 2.4; in series [3], 0.5; in [4] it was 1.4; in the series with Canis familiaris [7], 800; in the series on Rattus norvegicus [6], 2.9.
In turn, `Cc1c(Cl)ccc(O)c1CN.Cl` came in with a Diuretic activity in the series with Canis familiaris [5] of 250.
Turning to `CC(C)Cc1cc(I)c(O)c(CN)c1.Cl`, the Diuretic activity with Rattus norvegicus [2] amounted to 1.2; in series [3] it was 0.3; in the series on Canis familiaris [1], 100; in [4] it was 0.5; in the series on Rattus norvegicus [6] it was 1.5.
Turning to `Cc1cc(N)c(C)c(CN)c1O.Cl.Cl`, the Diuretic activity with Canis familiaris [9] came out at 0.
On the same count and under the same terms, for `CC(C)(C)CC(C)(C)c1cc(Cl)c(O)c(CN)c1.Cl` the value was 0.
In the case of `Cl.NCc1c(O)c(Cl)cc(Cl)c1F`, the Diuretic activity is 3.3 with Rattus norvegicus [2], 1.4 in series [3], 2.7 in series [4] and 800 in the series on Canis familiaris [7].
For `COc1c(Cl)c(OC)c(CN)c(O)c1I.Cl`, in that order: 3.3, 1.4, 2.7 and 800.
In the case of `Cc1cc(Cl)c(O)c(CN)c1.Cl`, the Diuretic activity in the series on Rattus norvegicus [2] is 1.8; in series [3], 0.4; in the series with Canis familiaris [1] it was 100; in series [4], 0.6; in the series with Rattus norvegicus [6] it was 2.4.
For `NCc1c(O)ccc(Cl)c1Cl`, the Diuretic activity in the series with Rattus norvegicus [2] came out at 1.2; in series [3] it was 0.3; in series [4], 0.5; with Canis familiaris [5] it was 250; in the series with Rattus norvegicus [6] it was 1.5.
Consider `COc1c(C(C)(C)C)cc(I)c(O)c1CN.Cl`, for which the Diuretic activity in the series with Rattus norvegicus [2] worked out at 2.4; in series [3], 0.5; in series [4], 1.4; with Canis familiaris [7] it was 800; in the series on Rattus norvegicus [6] it was 2.9.
Take `Cl.NCc1cc(CN)c(Cl)c(Cl)c1O`: the Diuretic activity in the series on Canis familiaris [9] turned out to be 0.
In the case of `CCOC(=O)c1cc(I)c(O)c(CN)c1.Cl`, the Diuretic activity in the series with Rattus norvegicus [2] stood at 1.8; with Canis familiaris [5] it was 250; in the series with Rattus norvegicus [6], 2.4.
As to `CCC(C)c1cc(Cl)c(O)c(CN)c1.Cl` (stereo not given), the Diuretic activity in the series with Rattus norvegicus [2] was 3.6; in series [3], 2.6; in series [4] it was 3.3; in the series on Rattus norvegicus [10] it was 0.7; with Canis familiaris [7] it was 800.
